Assay results taken from ChEMBL document CHEMBL4020830, “Design, Synthesis, and Evaluation of a Novel Series of Indole Sulfonamide Peroxisome Proliferator Activated Receptor (PPAR) α/γ/δ Triple Activators: Discovery of Lanifibranor, a New Antifibrotic Clinical Candidate” (J Med Chem, 2018).
Active and inactive are the calls of the source. The rule behind the calls is not given here.

Columns and labels:
[1] = test system: Rattus norvegicus; experiment: Toxicity in Sprague-Dawley rat assessed as effect on heart weight at 100 to 1000 mg/kg for 6 weeks; assay type: organism-based; conditions: in vivo, 1008 h
Summary of the method: (§1)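 Sprague-Dawley rats were treated at 100 and 1000 mg/kg. Hematocrit and plasma volume were measured after 4 weeks and heart weight after 6 weeks. Analysis was one-way ANOVA with Dunnett's test versus control.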

[2] = target: T1, Peroxisome proliferator-activated receptor alpha (Mus musculus, UniProt P23204); experiment: Transactivation of mouse GAL4-fused PPARalpha LBD expressed in African green monkey COS7 cells co-expressing 5Gal4 pGL3 TK Luc after overnight incubation by luciferase reporter gene assay; assay type: cell-based
T1 sequence (P23204 whole entry): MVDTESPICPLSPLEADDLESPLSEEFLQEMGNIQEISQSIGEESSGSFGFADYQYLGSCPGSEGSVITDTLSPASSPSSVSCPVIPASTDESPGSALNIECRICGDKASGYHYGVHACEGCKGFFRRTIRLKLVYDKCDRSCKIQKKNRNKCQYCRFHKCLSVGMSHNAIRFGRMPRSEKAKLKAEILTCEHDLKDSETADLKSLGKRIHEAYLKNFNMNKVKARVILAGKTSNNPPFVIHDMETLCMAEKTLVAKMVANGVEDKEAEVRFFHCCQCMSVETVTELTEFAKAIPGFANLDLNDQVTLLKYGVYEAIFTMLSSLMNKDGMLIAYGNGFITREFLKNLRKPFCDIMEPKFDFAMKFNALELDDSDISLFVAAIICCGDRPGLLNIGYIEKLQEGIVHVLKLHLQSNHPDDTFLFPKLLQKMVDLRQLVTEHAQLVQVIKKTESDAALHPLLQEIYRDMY
Summary of the method: (§2)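 Cell-based Gal-4 transactivation assay in COS-7 cells transfected with PPARα, PPARδ or PPARγ ligand-binding domain. EC50 and Emax were derived, with Emax as maximum activation in percent of control. EC50s are means of at least two independent experiments performed in triplicate.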

[3] = target: T2, Peroxisome proliferator-activated receptor delta (Mus musculus) (UniProt P35396); experiment: Transactivation of mouse GAL4-fused PPARdelta LBD expressed in African green monkey COS7 cells co-expressing 5Gal4 pGL3 TK Luc after overnight incubation by luciferase reporter gene assay relative to GW501516; assay type: cell-based; summary of the method: as §2
T2 sequence (whole entry): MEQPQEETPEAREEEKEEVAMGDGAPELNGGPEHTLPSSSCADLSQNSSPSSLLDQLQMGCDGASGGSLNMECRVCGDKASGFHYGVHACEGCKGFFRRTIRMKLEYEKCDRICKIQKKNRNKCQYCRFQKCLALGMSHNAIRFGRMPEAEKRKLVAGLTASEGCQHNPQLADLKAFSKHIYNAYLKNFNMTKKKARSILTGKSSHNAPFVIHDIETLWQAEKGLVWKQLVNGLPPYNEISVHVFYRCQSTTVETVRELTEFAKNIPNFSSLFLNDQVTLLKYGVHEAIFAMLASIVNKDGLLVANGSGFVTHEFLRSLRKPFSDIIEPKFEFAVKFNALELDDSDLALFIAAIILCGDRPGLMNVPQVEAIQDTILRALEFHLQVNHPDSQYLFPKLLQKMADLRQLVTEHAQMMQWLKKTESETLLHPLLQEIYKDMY

[4] = target: T3, Peroxisome proliferator-activated receptor gamma (Homo sapiens, UniProt P37231)
T3 sequence (P37231 whole entry): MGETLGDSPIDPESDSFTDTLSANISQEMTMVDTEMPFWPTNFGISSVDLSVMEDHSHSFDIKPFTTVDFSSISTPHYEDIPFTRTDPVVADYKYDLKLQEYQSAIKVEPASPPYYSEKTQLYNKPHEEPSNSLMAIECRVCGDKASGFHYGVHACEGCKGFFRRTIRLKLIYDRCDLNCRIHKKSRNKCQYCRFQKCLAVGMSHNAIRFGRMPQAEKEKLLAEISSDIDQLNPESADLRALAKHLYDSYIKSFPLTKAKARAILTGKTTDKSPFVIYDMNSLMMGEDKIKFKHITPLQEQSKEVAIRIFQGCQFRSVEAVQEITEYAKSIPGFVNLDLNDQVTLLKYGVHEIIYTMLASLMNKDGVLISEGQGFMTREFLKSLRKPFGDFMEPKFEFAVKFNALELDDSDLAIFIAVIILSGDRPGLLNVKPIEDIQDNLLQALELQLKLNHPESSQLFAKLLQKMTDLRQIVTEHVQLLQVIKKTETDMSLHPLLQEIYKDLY

[5] = test system: Mus musculus; experiment: Reduction in plasma triglyceride level in C57Bl6/J mouse model of CCl4-induced liver fibrosis at 3 to 30 mg/kg, po qd for 3 weeks; assay type: functional, organism-based
Summary of the method: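 CCl4-induced liver fibrosis mice were dosed orally once daily at 3, 10 or 30 mg/kg for 3 weeks. Controls were CCl4-vehicle, vehicle oil and saline-injected groups. Liver collagen was scored by picrosirius red staining of histological sections. Plasma triglycerides and adiponectin were also measured. Analysis was one-way ANOVA with Dunnett's test.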

[6] = target: T3, Peroxisome proliferator-activated receptor gamma; remark: listed apart in the source
[7] = test system: Rattus norvegicus; experiment: Toxicity in Sprague-Dawley rat assessed as reduction in hematocrit level at 100 to 1000 mg/kg for 4 weeks; assay type: organism-based; conditions: in vivo, 672 h; summary of the method: as §1
[8] = target: T3, Peroxisome proliferator-activated receptor gamma; remark: listed apart in the source
[9] = test system: Mus musculus; experiment: Antidiabetic activity in C57BL/Ks mouse model of diabetic dyslipidemia assessed as decrease in plasma glucose level at 10 mg/kg, po qd administered via gavage for 10 days measured 4 hrs post last dose; assay type: functional, organism-based
Summary of the method: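 Homozygous male C57BL/Ks-db (db/db) mice were gavaged once daily at 10 or 30 mg/kg, for 5 or 10 days. Retro-orbital blood was drawn before treatment and 4 h after the last gavage. Glucose and triglycerides were measured in serum. Results are expressed as % variation on the final day versus the control group. Analysis was one-way ANOVA with Dunnett's test.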

EC50 [2] | Emax [3] | EC50 [4] | EC50 [6] | EC50 [8] | Compound | Activity [1] | Activity [5] | Activity [7] | Activity [9]
366 nM | 131% | 3270 nM | 3410 nM | 1140 nM | O=C(O)CCCc1cc2cc(Cl)ccc2n1S(=O)(=O)c1ccc2ncsc2c1 [LANIFIBRANOR] | Non-Toxic | Active | Non-Toxic | 
 |  |  |  |  | O=C(O)CCc1cc2cc(Cl)ccc2n1S(=O)(=O)c1ccccc1 |  |  |  | inactive
